Hits are enriched below; roughly 4.6% of the tested compounds scored in any of these assays.
TAAR1 agonist – agonists of human TAAR1. Q96RJ0. CHO RD-HGA16 TAAR1, Fluo-8 calcium fluorescence; vehicle wells 0%, saturating PEA agonist 100%. activation, % at 3 µM. 0.99% of 360,000 active;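 active = activation above the mean activation of all test compounds in the run plus 3 SD, cut at about 38% in these data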
Target sequence (Q96RJ0 whole entry, looked up): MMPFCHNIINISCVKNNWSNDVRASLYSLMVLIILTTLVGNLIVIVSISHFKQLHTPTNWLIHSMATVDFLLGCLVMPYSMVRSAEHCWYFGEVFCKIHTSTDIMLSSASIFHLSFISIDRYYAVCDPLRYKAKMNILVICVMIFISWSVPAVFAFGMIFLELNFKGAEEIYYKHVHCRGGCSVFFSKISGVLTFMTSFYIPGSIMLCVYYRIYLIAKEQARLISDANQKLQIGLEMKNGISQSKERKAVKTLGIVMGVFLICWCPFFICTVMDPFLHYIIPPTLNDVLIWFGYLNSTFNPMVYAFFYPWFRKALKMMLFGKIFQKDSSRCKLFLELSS
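Test system: RD-HGA16 (CHO) cells co-expressing Gα16 and hTAAR1; dosing: one-point dosing at 3 µM (nominal); timing: 17-24 h seeding, 75 min 37 °C dye, 30 min RT; signal: kinetic Fluo-8 calcium fluorescence; read-out basis: % activation relative to PEA EC100 response; controls: DMSO and PEA EC100; replicates: n 1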
GPR7 antag – antagonists of human GPR7 (neuropeptides B/W receptor 1); GPR7-expressing cells, fluorescence antagonist assay; inhibition, % at 4.4 µM; 1.1% of 290,000 active; AID 1861; in the data active = inhibition above about 16%, passing the limit was not always enough;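 also: cells stimulated with the agonist NPW; 0% = agonist with vehicle and 100% = vehicle without agonist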
Target sequence (P48145 whole entry, looked up): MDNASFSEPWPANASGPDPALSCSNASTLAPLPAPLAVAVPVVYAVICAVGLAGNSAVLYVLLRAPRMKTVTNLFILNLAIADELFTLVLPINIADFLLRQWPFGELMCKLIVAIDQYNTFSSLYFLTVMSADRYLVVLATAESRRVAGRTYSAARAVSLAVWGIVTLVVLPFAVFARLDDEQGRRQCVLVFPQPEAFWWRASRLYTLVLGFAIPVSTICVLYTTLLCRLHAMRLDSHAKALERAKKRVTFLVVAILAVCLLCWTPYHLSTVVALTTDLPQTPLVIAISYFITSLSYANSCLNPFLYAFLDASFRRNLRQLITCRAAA
CHO parental Ca – counter-screen for OX1R antagonists: effect in parental CHO cells. parental CHO-K1, ATP-induced calcium, Fluo-8 fluorescence. inhibition, % at 5.6 µM. 0.63% of 330,000 active. AID 463079;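 active = inhibition above that plate's mean sample inhibition plus 3 SD, cut at about 26% in these data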;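 also: 0% = ATP-challenged DMSO wells and 100% = DMSO wells without ATP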
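Measured by: calcium-sensitive Fluo-8 fluorescence / Test system: CHO parental line / Controls: ATP-challenged DMSO wells low, unchallenged DMSO wells high / Measure: % inhibition / Compound: single nominal dose of 5.6 µM per compound / Replicates: single well per compound, no replicates / Reagent: ATP as calcium-mobilizing challenge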
TAAR1 antag – human TAAR1 antagonism. CHO RD-HGA16 TAAR1, Fluo-8 calcium fluorescence, antagonist. inhibition, % at 3 µM. 1.5% of 360,000 active. AID 624466;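 active = inhibition above a per-plate cutoff, the mean inhibition of test compounds on that plate plus 3 SD, cut at about 49% in these data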;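 also: 0% = DMSO plus EC80 beta-PEA response and 100% = DMSO alone without agonist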
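System: RD-HGA16 CHO cells with stable hTAAR1 and Gα16 | Probe or stimulus: EC80 β-phenethylamine stimulus | Dosing: 3 µM, single point | Times: Dye loading 75 min at 37 °C, then 30 min room temperature | Measured by: Fluo-8 calcium-sensitive fluorescence | Read-out basis: % inhibition of agonist calcium response | Replicates: n of 1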
OX1R antag-1 – antagonists of human orexin 1 receptor (OX1R) | O43613 | OX1R-expressing cells, FRET antagonist read-out | inhibition, % at 6.6 µM | 1.8% of 330,000 active; in the data active = inhibition mostly above about 38%, no sharp cut-off; inactive = mostly below about 40%;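 also: 0% = agonist challenge alone and 100% = reference antagonist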
OX1R antag-2 – blocks the human orexin 1 receptor | O43613 | CHO/OX1R cells, Fluo-8 calcium fluorescence, orexin A | 0.43% of 330,000 active | AID 434989 | inhibition, % at 5 µM;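 active = inhibition above its plate's threshold, mean inhibition of all tested compounds on the plate plus 3 SD, cut at about 37% in these data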;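 also: 0% = orexin A challenge wells and 100% = SB-334867-A antagonist wells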
The depositor's hits bear a star; . = no result given.

SMILES	TAAR1 agonist	GPR7 antag	CHO parental Ca	TAAR1 antag	OX1R antag-1	OX1R antag-2
O=S1(=O)N[C@H](Cc2ccccc2)COc2cccc(N3CCN(Cc4ccccc4F)CC3)c21	3	.	.	18	.	.
O=C(Cc1cccs1)N[C@@H]1c2ccccc2CC[C@H]1OCc1ccccc1	-2	.	-1	-5	6	11
CC(C)OCCCn1c(=N)c(C(N)=S)cc2c(=O)n3ccccc3nc21	2	3	-24	4	75*	-34
CCOC(=O)c1oc2ccccc2c1NC(=O)c1cccc(OC)c1OC	4	-16	3	49*	25	-32
O=C(CCN1C(=O)c2ccccc2C1=O)Nn1cnnc1	5	3	-1	-8	3	-2
CC1CN(C(=O)COC(=O)c2cc(=O)[nH]c3ccccc23)CC(C)O1 (stereo unspecified)	1	.	.	-10	.	.
Cc1cc(=O)[nH]c(SCC(=O)NCCC2=CCCCC2)n1	41*	-5	-17	3	13	-25
CC(OC(=O)c1ccc2ccccc2c1)C(=O)N(C)Cc1ccccc1 (stereo unspecified)	10	.	-24	18	38*	17
NC(Cc1ccc(C(F)(F)F)cc1)c1csc(Nc2ccccn2)n1 (stereo unspecified)	46*	.	.	8	.	.
Cc1ccc(C2c3c(n[nH]c3C(C)C)C(=O)N2c2ccccc2)cc1 (stereo unspecified)	14	.	.	-57	.	.
CCOc1ccc(N2C(=O)CC(SC(=NC)Nc3cccc(OC)c3)C2=O)cc1 (stereo unspecified)	3	-3	-36	26	8	-31
CC(=O)c1cccc(NC(=O)c2cc(-c3ccncc3)nc3ccccc23)c1	10	.	-6	46	-4	-2
O=C(CNc1cccc(S(=O)(=O)N2CCCCCC2)c1)Nc1cccc([N+](=O)[O-])c1	9	.	-1	56*	7	32
CCCCCCCC[n+]1cccc2c3ccccc3ccc21	1	67*	63*	1	20	36
CC(C)(C)OC(=O)CC[C@@H](C(=O)NCCCCCCCCCCC(=O)N1CCN(C(=O)OC(C)(C)C)CC1)n1cc(CCCCCNC(=O)OC(C)(C)C)nn1	8	.	-21	42	26	-31
O=C(CNc1ccc2ccccc2c1)N/N=C/c1ccc([N+](=O)[O-])o1	2	-4	41*	23	46*	24
Cc1ccc(S(=O)(=O)N2C[C@H]3C(=O)C[C@@H]4C(=O)N(c5ccccc5)C(=O)[C@@H]4[C@@H]3C[C@H]2c2cccc(Cl)c2)cc1	10	.	.	60*	.	.
CCOC(=O)c1csc(NC(=O)CSc2nnnn2-c2ccc(OCC)cc2)n1	40*	-6	.	2	.	.
COC(=O)c1cc2c(c3c4cc(C)ccc4n(S(=O)(=O)c4ccc(OC)cc4)c13)C(=O)N(Cc1ccccc1OC)C2	0	.	.	-15	.	.
COc1ccc(CNC(=O)CN(C)S(=O)(=O)c2ccc(Cl)cc2)cc1	5	-6	-13	-10	25	-7
CCOc1ccc(N2C(=O)CC(NCCc3c[nH]c4ccccc34)C2=O)cc1 (stereo unspecified)	8	-1	-7	-1	61*	14
Cc1ccc(CONC(=O)c2cccc([N+](=O)[O-])c2)cc1	0	.	-9	-1	7	-5
COc1cc(C(=O)OCC(=O)c2c[nH]c3ccccc23)ccc1OCC(=O)N1CCOCC1	5	9	-2	6	1	-15
CC(C)(C)C1CCC(CN2C(Nc3ccccc3)=NC[C@@H]2Cc2ccccc2)CC1 (stereo partly specified)	74*	.	31	36	3	51
COCCCn1c(SCC(=O)Nc2oc(C)c3c(C)n[nH]c(=O)c23)nc2ccccc2c1=O	0	.	-24	-8	41	-35
SMILES	TAAR1 agonist	GPR7 antag	CHO parental Ca	TAAR1 antag	OX1R antag-1	OX1R antag-2
Cc1cccc(OCC(=O)Nc2nc3ccc([N+](=O)[O-])cc3s2)c1	5	7	-8	13	41*	27
O=C(O)CNS(=O)(=O)c1ccc2c(c1)C(=O)c1cc(S(=O)(=O)NCC(=O)O)ccc1-2	4	-26	.	-29	.	.
Cc1cccc(NC(=O)C2(c3ccccc3)CCOCC2)c1	2	-11	-14	-2	15	-6
CC1CN(C(=S)NC(=O)c2ccc([N+](=O)[O-])cc2)CC(C)O1 (stereo unspecified)	1	-4	-6	10	120*	-11
C=CCn1c(-c2csc(-c3ccc(OC)c(OC)c3)n2)n[nH]c1=S	0	-7	72*	-16	32	-9
CCCCNC(=S)N(C)/N=C/c1ccc(OCC(=O)Nc2ccc(OC)cc2)c(OC)c1	16	-13	9	58*	25	3
c1ccc(Nc2nc(-c3ccccc3)ns2)cc1	9	-8	-3	17	49*	-13
CC(C)(C)n1nnnc1C(c1ccccc1)N1CCc2ccccc2C1 (stereo unspecified)	.	9	-15	.	3	-15
COC(=O)C1=C(C)N(Cc2ccccc2)C(=NCc2ccco2)N[C@H]1c1cccc(F)c1	15	.	-22	21	7	-1
Cc1ccc(C(=O)Nc2ccccc2C(=O)NC(Cc2c[nH]c3ccccc23)C(=O)O)cc1 (stereo unspecified)	3	-2	-20	-12	50*	-20
O=C(NCc1ccccc1)C(c1ccc(-c2ccccc2)cc1)n1c(=O)c(-c2ccco2)nc2ccccc21 (stereo unspecified)	1	.	.	-24	.	.
O=S(=O)(c1ccc(F)cc1)N1CCCc2nc(-c3ccc(Br)cc3)ccc21	-1	.	.	-15	.	.
O=C(Nc1cc2c(cc1[N+](=O)[O-])OCCO2)c1cccnc1	3	.	-14	-12	50*	-6
c1ccc(-c2cc3cc4c(cc3cn2)OCO4)cc1	19	.	-20	12	72*	39
CCOC(=O)C(Cc1ccc(NC(=O)/C(=C\c2ccccc2)NC(=O)c2ccccc2)cc1)N1C(=O)c2ccccc2C1=O (stereo unspecified)	5	-10	-3	19	6	-6
CC(=O)n1cc([C@H]2C=C(C(=O)N3CCN(Cc4ccc5c(c4)OCO5)CC3)O[C@@H](OCc3ccc(CO)cc3)C2)c2ccccc21	16	-8	-11	67*	32	1
COC(=O)[C@H](N[C@H](/C=C/c1ccccc1)[C@@H](O)Cc1ccccc1)c1ccccc1	-1	.	.	-3	.	.
COc1ccc(CNC(=O)c2c(C)oc3c2C(=O)c2ccccc2C3=O)cc1	4	-1	8	2	30	5
CCN(CC)CCNC(=O)c1ccc(NC(=O)Nc2cccc3ccccc23)cc1	-3	19	-12	6	18	-14
O=[N+]([O-])c1ccc(N2CCOCC2)cc1O	0	10	-11	6	42*	-5
Cc1c(NC(=O)C(C)c2ccc(CC(C)C)cc2)c(=O)n(-c2ccccc2)n1C (stereo unspecified)	3	-6	-2	-3	13	-5
CCN1CCN(CC(=O)Nc2ccccc2)C(=O)C1=O	0	15*	-10	-10	14	-19
